Assay results taken from PMC11877486 (Science Progress, 2025).
Where a name gives a salt, the structure may show the parent alone. Read-outs that look alike come from different tables or passages of the source. Peptide text beside a SMILES is read from it.

Experiments:
[1] = cited from earlier work; for population typical value of CL: critically ill patients
[2] = Plasma concentration of colistin sulfate in patients on CVVHDF; format: in vivo; settings: human, iv, SD
Outline: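 Adult patients on CVVHDF (AN69 polyacrylonitrile filter; blood flow 100–200 ml/min) received iv colistin sulfate infused over 0.5 h or 2 h. At steady state, samples were drawn from the dorsal foot artery just before dosing (Cmin) and at roughly 0.5, 1, 2, 4 and 6 h after. Plasma was stored at −80°C. Colistin A and B were measured separately by UHPLC-MS/MS on a HILIC column (LOQ 0.027 and 0.053 mg/l) and summed. AUC0−24h was calculated by the trapezoidal rule.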

Population PK model = format: in vivo, human
Outline: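 NONMEM 7.4 was fitted to 86 plasma concentrations from 20 CVVHDF patients, using FOCE to compare one- and two-compartment models. Interindividual variability was exponential. […] Validation used goodness-of-fit plots, a pcVPC with 1000 simulated patients and a 1000-sample bootstrap.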

[3] = derived from preclinical studies; cited from earlier work
[4] = cited from earlier work; for population typical value CL, previous research: critically ill patients
[5] = cited from earlier work
[6] = cited from earlier work; remark: listed apart in the source
[7] = tested on: isolated pathogens (CRO), mainly Klebsiella pneumoniae, Acinetobacter baumannii, Pseudomonas aeruginosa; test: Drug sensitivity of isolated pathogens; format: cell-based; settings: all isolated pathogens (CRO) of the 20 patients

polymyxin B sulfate
population typical value of CL ([1]; CVVH group): 4.52 L/h | AUC ([1]; CVVH group, p < 0.001 vs non-CVVH): 27940 ± 10920 ng·h/mL | population typical value of CL ([1]; non-CVVH group): 1.95 L/h | AUC ([1]; non-CVVH group): 77890 ± 35660 ng·h/mL

CC[C@H](C)CCCCC(=O)N[C@@H](CCN)C(=O)N[C@H](C(=O)N[C@@H](CCN)C(=O)N[C@H]1CCNC(=O)[C@H]([C@@H](C)O)NC(=O)[C@H](CCN)NC(=O)[C@H](CCN)NC(=O)[C@H](CC(C)C)NC(=O)[C@@H](CC(C)C)NC(=O)[C@H](CCN)NC1=O)[C@@H](C)O [colistin sulfate] (HELM PEPTIDE1{[CC[C@H](C)CCCCC(=O)[*:2]].[Dab].T.[Dab].[Dab].[Dab].[dL].L.[Dab].[Dab].T}$PEPTIDE1,PEPTIDE1,5:R3-11:R2$$$V2.0)
AUC(0-t) [2]: 12500 ± 6410 ng·h/mL | Q, bootstrap median (Population PK model; bootstrap, 1000 samples): 27.15 L/h | V1, bootstrap median (Population PK model; bootstrap, 1000 samples): 20.58 L | V2, bootstrap median (Population PK model; bootstrap, 1000 samples): 34.71 L | θCysC, bootstrap median (Population PK model; bootstrap, 1000 samples): −0.537 | θwt, bootstrap median (Population PK model; bootstrap, 1000 samples): 1.189 | CL, bootstrap median (Population PK model; bootstrap, 1000 samples, 989 successful): 3.18 L/h | θCysC, final model estimate (Population PK model; effect of CysC on CL, (CYSC/2.31)^θ): −0.626 | θwt, final model estimate (Population PK model; effect of WT on CL, (WT/65)^θ): 1.030 | clearance (Population PK model; human, plasma, iv): 61.5 mL/min | Q, final model estimate (Population PK model; intercompartmental clearance, patients on CVVHDF): 25.30 L/h | V1, final model estimate (Population PK model; volume of distribution in the central compartment, patients on CVVHDF): 20.50 L | V2, final model estimate (Population PK model; volume of distribution in the peripheral compartment, patients on CVVHDF): 33.20 L | protein binding rate [3]: about 50% | population typical value CL, previous research ([4]; first of two values): 0.994 L/h | population typical value CL, previous research ([4]; second of two values): 1.5 L/h | plasma concentration range ([4]; non-CRRT patients): 280 to 6200 ng/mL | steady-state trough concentration ([5]; CRRT group, p = 0.328 vs non-CRRT): 0.58 ± 0.30 mg/L | steady-state trough concentration ([5]; non-CRRT group): 0.64 ± 0.25 mg/L | solubility in water [6]: water-soluble

C[C@@H](O)[C@H]1C(=O)N2C(C(=O)O)=C(S[C@@H]3CN[C@H](C(=O)N(C)C)C3)[C@H](C)[C@H]12 [meropenem]
MIC [7]: ≥ 8 µg/mL
